Experimental data from ChEMBL document CHEMBL4020828, “Design and Syntheses of Highly Potent Teixobactin Analogues against Staphylococcus aureus, Methicillin-Resistant Staphylococcus aureus (MRSA), and Vancomycin-Resistant Enterococci (VRE) in Vitro and in Vivo” (J Med Chem, 2018).
Converted amounts (≈) assume the structure as drawn. The source made the active and inactive calls. No cut-off for these calls is given here.

Columns and labels:
Staphylococcus aureus [1] = test: Antibacterial activity against methicillin-resistant Staphylococcus aureus ATCC 700699 after 24 hrs; type: functional; conditions: ATCC 700699, 24 h
A549 [2] = test: Cytotoxicity against human A549 cells assessed as cytoskeleton or nuclear disruption at 15.62 to 250 ug/ml after 24 hrs by rhodamine-phalloidin/Hoechst 33342 staining-based fluorescence microscopic method; type: cell-based; conditions: a549, 24 h
Summary of the method: (§1)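 After 24 h peptide exposure, cells were fixed and stained with rhodamine-phalloidin (actin), Alexa Fluor 488 anti-α-tubulin and Hoechst 33342 (nuclei). They were then imaged by automated high-content microscopy. Nocodazole (10 µg/ml) served as toxicity control. Representative images shown at 62.5 µg/ml.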

Staphylococcus aureus [3] = test: Bactericidal activity against methicillin-resistant Staphylococcus aureus isolate 21455 after 24 hrs; type: functional
[4] = test system: Staphylococcus saprophyticus; test: Antibacterial activity against Staphylococcus saprophyticus ATCC BAA 750 after 24 hrs; type: functional; conditions: ATCC BAA 750, 24 h
Staphylococcus aureus [5] = test: (§2) Antibacterial activity against Staphylococcus aureus ATCC 29213 infected in C57BL6 mouse cornea assessed as decrease in bacterial load/tissue at 0.3% administered tropically 2 times on day 1, 4 times on day 2 and 2 times on day 3 starting from 6 hrs post infection measured 48 hrs post last dose; type: functional; design: scale not given: the % may be the effect or the level left
Summary of the method: (§3)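 Mouse corneal epithelium scratched with a scalpel, then infected with 15 µl of 6×10⁶ CFU/ml S. aureus ATCC 29213. From 6 h p.i., 15 µl of PBS vehicle, 0.3% w/v peptide in PBS or 0.3% moxifloxacin was applied, 8 doses total. Outcomes were slit-lamp examination, AS-OCT corneal thickness and CFU counts of harvested corneas (mean log₁₀ CFU/tissue ± SEM).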

Staphylococcus aureus [6] = test: Antibacterial activity against methicillin-resistant Staphylococcus aureus isolate 1003 after 24 hrs; type: functional; conditions: isolate 1003, 24 h
Enterococcus faecalis [7] = test: Antibacterial activity against vancomycin-resistant Enterococcus faecalis isolate 1004 after 24 hrs; type: functional; conditions: isolate 1004, 24 h
Staphylococcus aureus [8] = test: as §2, with “conjunctival chemosis” for “bacterial load/tissue”, “dose by slit-lamp photography” for “dose”; type: functional; summary of the method: as §3
[9] = Cytotoxicity against human primary HDF assessed as cell viability at 15.62 to 250 ug/ml after 24 hrs by MTS assay relative to control; type: cell-based; conditions: primary HDF cells, read-out: Activity
Summary of the method: (§4)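 Cells exposed 24 h to peptide at 15.62–250 µg/ml, prepared fresh in culture medium from a 500 µg/ml stock. Controls were DMSO (0.1% v/v) or nocodazole (5 µg/ml in DMSO). Metabolic activity was read by MTS viability assay. Mean ± SEM of three independent triplicate experiments.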

Staphylococcus aureus [10] = test: as §2, with “mean corneal thickness” for “decrease in bacterial load/tissue”, “24” for “48”, “dose by AS-OCT method (reference value: 151.7 +/- 12.7 micrometer)” for “dose”; type: functional; summary of the method: as §3
[11] = test system: Staphylococcus saprophyticus; test: Antibacterial activity against Staphylococcus saprophyticus ATCC 49907 after 24 hrs; type: functional; conditions: ATCC 49907, 24 h
Pseudomonas aeruginosa = test: Antibacterial activity against Pseudomonas aeruginosa after 24 hrs; type: functional
Enterococcus faecalis [12] = test: Antibacterial activity against vancomycin-resistant Enterococcus faecalis isolate 1002 after 24 hrs; type: functional; conditions: isolate 1002, 24 h
Staphylococcus aureus [13] = test: as §2, with “mean corneal thickness” for “decrease in bacterial load/tissue”, “dose by AS-OCT method (reference value: 186.2 +/- 17.5 micrometer)” for “dose”; type: functional; summary of the method: as §3
[14] = test system: Bacillus subtilis (Bacillus subtilis); test: Antibacterial activity against Bacillus subtilis ATCC 6633 after 24 hrs; conditions: ATCC 6633, 24 h
Staphylococcus aureus [15] = test: Antibacterial activity against methicillin-resistant Staphylococcus aureus isolate 42412 after 24 hrs; type: functional; conditions: isolate 42412, 24 h
Staphylococcus aureus [16] = test: Bactericidal activity against Staphylococcus aureus 4299 after 24 hrs; type: functional
Staphylococcus aureus [17] = test: Antibacterial activity against Staphylococcus aureus ATCC 29213 after 24 hrs; type: functional; conditions: ATCC 29213, 24 h
[18] = test system: Staphylococcus saprophyticus; test: Antibacterial activity against Staphylococcus saprophyticus ATCC 15305 after 24 hrs; type: functional; conditions: ATCC 15305, 24 h
Staphylococcus aureus [19] = test: Antibacterial activity against methicillin-resistant Staphylococcus aureus ATCC 33591 at 5 to 20 times MIC after 24 hrs; type: functional
Enterococcus faecalis [20] = test: Antibacterial activity against vancomycin-resistant Enterococcus faecalis ATCC 700802 after 24 hrs; type: functional; conditions: ATCC 700802, 24 h
Staphylococcus aureus [21] = test: Antibacterial activity against methicillin-resistant Staphylococcus aureus isolate 21455 after 24 hrs; type: functional; conditions: isolate 21455, 24 h
Staphylococcus aureus [22] = test: Bactericidal activity against Staphylococcus aureus ATCC 29213 after 24 hrs; type: functional
Staphylococcus aureus [23] = test: Bactericidal activity against methicillin-resistant Staphylococcus aureus ATCC 700699 after 24 hrs; type: functional
Bacillus cereus = test: Antibacterial activity against Bacillus cereus ATCC 11788 after 24 hrs; type: functional; conditions: ATCC 11788, 24 h
Staphylococcus aureus [24] = test: Antibacterial activity against Staphylococcus aureus ATCC 29213 at 5 to 20 times MIC after 24 hrs; type: functional
[25] = test system: Staphylococcus epidermidis; test: Antibacterial activity against Staphylococcus epidermidis 12228 after 24 hrs; type: functional; conditions: Staphylococcus epidermidis, 12228, 24 h
[26] = Cytotoxicity against human primary HDF assessed as cytoskeleton or nuclear disruption at 15.62 to 250 ug/ml after 24 hrs by rhodamine-phalloidin/Hoechst 33342 staining-based fluorescence microscopic method; type: cell-based; summary of the method: as §1
Staphylococcus aureus [27] = test: Ratio of MBC to MIC for Staphylococcus aureus ATCC 29213; type: functional
A549 [28] = test: Cytotoxicity against human A549 cells assessed as effect on cell morphology at 15.62 to 250 ug/ml after 24 hrs by rhodamine-phalloidin/Hoechst 33342 staining-based fluorescence microscopic method; conditions: a549, 24 h; summary of the method: as §1
Staphylococcus aureus [29] = test: Antibacterial activity against methicillin-resistant Staphylococcus aureus ATCC 33591 after 24 hrs; type: functional; conditions: ATCC 33591, 24 h
Oryctolagus cuniculus = test: Toxicity in New Zealand white rabbit corneal-damage model assessed as effect on wound healing at 0.3% administered 4 times a day tropically for 10 days by fluorescein staining-based slit-lamp biomicroscopy; conditions: in vivo, topical_or_ocular, 240 h
Summary of the method: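 Rabbit cornea circularly debrided, then 50 µl of 0.3% (w/v) peptide applied topically 4 times/day. Vehicle (PBS) served as control, 2 eyes PBS versus 4 eyes treated. Re-epithelialization and wound closure followed over time by fluorescein staining and slit-lamp biomicroscopy.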

[30] = Cytotoxicity against human primary HDF assessed as effect on cell morphology at 15.62 to 250 ug/ml after 24 hrs by rhodamine-phalloidin/Hoechst 33342 staining-based fluorescence microscopic method; summary of the method: as §1
[31] = Cytotoxicity against human A549 cells assessed as cell viability at 15.62 to 250 ug/ml after 24 hrs by MTS assay relative to control; type: cell-based; conditions: read-out: Activity; summary of the method: as §4
Staphylococcus aureus [32] = test: Bactericidal activity against Staphylococcus aureus ATCC 29213 assessed as log reduction in bacterial load at 0.5 to 1 ug/ml after 8 hrs by time-kill assay; type: functional
Enterococcus faecalis [33] = test: Antibacterial activity against vancomycin-resistant Enterococcus faecalis isolate 1001 after 24 hrs; type: functional; conditions: isolate 1001, 24 h
Enterococcus faecalis [34] = test: Antibacterial activity against vancomycin-resistant Enterococcus faecalis ATCC 29212 after 24 hrs; type: functional; conditions: ATCC 29212, 24 h
[35] = test system: Staphylococcus saprophyticus; test: Antibacterial activity against Staphylococcus saprophyticus ATCC 49453 after 24 hrs; type: functional; conditions: ATCC 49453, 24 h
Enterococcus faecalis [36] = test: Antibacterial activity against vancomycin-resistant Enterococcus faecalis isolate 1008 after 24 hrs; type: functional; conditions: isolate 1008, 24 h
Staphylococcus aureus [37] = test: as §2, with “corneal infiltrates” for “bacterial load/tissue”, “dose by slit-lamp photography” for “dose”; type: functional; summary of the method: as §3
Staphylococcus aureus [38] = test: Ratio of MBC to MIC for Staphylococcus aureus 4299; type: functional
A549 [39] = test: Cytotoxicity against human A549 cells assessed as loss of adhered cells at 5 ug/ml after 24 hrs by MTS assay; type: cell-based; conditions: a549, 24 h
Summary of the method: (§5)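 A549 lung epithelial cells or primary human dermal fibroblasts exposed 24 h to peptide (15.62–250 µg/ml, dissolved fresh in culture medium). Nocodazole (5 µg/ml in DMSO) served as toxicity control, with 0.1% v/v DMSO as vehicle control. Metabolic activity was read by MTS viability assay. Data are from three independent triplicate experiments, given as mean ± SEM.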

[40] = Cytotoxicity against human primary HDF assessed as loss of adhered cells at 5 ug/ml after 24 hrs by MTS assay; type: cell-based; summary of the method: as §5

## CC[C@@H](C)[C@@H](NC(=O)[C@@H](CCCNC(=N)N)NC(=O)[C@H](CO)NC(=O)[C@@H](NC(=O)[C@@H](Cc1ccccc1)NC)[C@@H](C)CC)C(=O)N[C@H](C(=O)N[C@@H](CO)C(=O)N[C@H]1C(=O)N[C@@H](C)C(=O)N[C@@H](CC(C)C)C(=O)N[C@@H]([C@@H](C)CC)C(=O)O[C@H]1C)[C@@H](C)CC
Staphylococcus aureus [1]
  MIC: 0.25 µg/mL (≈ 0.203 µM)
A549 [2]
  Activity: Non-Toxic
Staphylococcus aureus [3]
  Activity: Active
[4]
  MIC: < 0.0625 µg/mL
Staphylococcus aureus [5]
  Activity: >99%
Staphylococcus aureus [6]
  MIC: 0.5 µg/mL (≈ 0.407 µM)
Enterococcus faecalis [7]
  MIC: 0.25 µg/mL (≈ 0.203 µM)
Staphylococcus aureus [8]
  Activity: Active
[9]
  viability at 24 h: ≥ 80%
Staphylococcus aureus [10]
  Activity: 92.3 um
[11]
  MIC: < 0.0625 µg/mL
Pseudomonas aeruginosa
  Activity: inactive
Enterococcus faecalis [12]
  MIC: 1 µg/mL (≈ 0.813 µM)
Staphylococcus aureus [13]
  Activity: 121.7 um
[14]
  MIC: 0.125 µg/mL (≈ 0.102 µM)
Staphylococcus aureus [15]
  MIC: 0.0313 µg/mL (≈ 0.0255 µM)
Staphylococcus aureus [16]
  Activity: Active
Staphylococcus aureus [17]
  MIC: < 0.0625 µg/mL
[18]
  MIC: < 0.0625 µg/mL
Staphylococcus aureus [19]
  Activity: Active
Enterococcus faecalis [20]
  MIC: 0.5 µg/mL (≈ 0.407 µM)
Staphylococcus aureus [21]
  MIC: 0.0313 µg/mL (≈ 0.0255 µM)
Staphylococcus aureus [22]
  Activity: Active
Staphylococcus aureus [23]
  Activity: Active
Bacillus cereus
  MIC: 0.5 µg/mL (≈ 0.407 µM)
Staphylococcus aureus [24]
  Activity: Active
[25]
  MIC: < 0.0625 µg/mL
[26]
  Activity: Non-Toxic
Staphylococcus aureus [27]
  Ratio: <4
A549 [28]
  Activity: Non-Toxic
Staphylococcus aureus [29]
  MIC: 0.125 µg/mL (≈ 0.102 µM)
Oryctolagus cuniculus
  Activity: Non-Toxic
[30]
  Activity: Non-Toxic
[31]
  viability at 24 h: ≥ 80%
Staphylococcus aureus [32]
  Activity: >=2 deltalog10CFU/ml
Enterococcus faecalis [33]
  MIC: 0.5 µg/mL (≈ 0.407 µM)
Enterococcus faecalis [34]
  MIC: 0.5 µg/mL (≈ 0.407 µM)
[35]
  MIC: < 0.0625 µg/mL
Enterococcus faecalis [36]
  MIC: 0.5 µg/mL (≈ 0.407 µM)
Staphylococcus aureus [37]
  Activity: Active
Staphylococcus aureus [38]
  Ratio: <4

## COC(=O)Nc1nc2ccc(C(=O)c3cccs3)cc2[nH]1 [NOCODAZOLE]
A549 [39]
  Activity: Toxic
[40]
  Activity: Toxic
